Results: ChEMBL document CHEMBL1121553, “Substituted 6,7-dihydroimidazo[1,2-a]purin-9(4H)-ones” (J Med Chem, 1980)
≈ marks a conversion by molar mass, not a printed value. Calls of active or inactive are those of the source. The calls are words filed in the database; no cut-off is given here.

Assays:
Cavia porcellus [1] = species: Cavia porcellus; experiment: In vitro bronchodilator activity in isolated guinea pig tracheal spiral preparation; format: functional; details: Trachea
Method in brief: (§1)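 Guinea pig tracheal spiral held under 1.0 g tension, equilibrated 90–120 min to maximal spontaneous tonus. One drug concentration per spiral, ≥3 trials per concentration. Relaxation was expressed as % of that produced by papaverine (10 µg/mL) in the same tissue. Concentrations are bath values in µg/mL; the 50%-relaxation concentration was obtained by regression.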

Rattus norvegicus [2] = experiment: Antiallergic activity by passive cutaneous anaphylaxis test in ovalbumin sensitized male Harlan-Sprague-Dawley rats administered perorally; format: functional; details: po
Method in brief: (§2)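 Donor rats got egg albumin im (1 mg/rat) plus killed B. pertussis vaccine ip (2 × 10¹⁰ organisms/rat) and were bled 10–12 days later for IgE-rich antiserum. Recipient rats (100–150 g) were sensitized intradermally with 0.1 mL of 1:2.5 and 1:10 antiserum dilutions.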

Cavia porcellus [3] = species: Cavia porcellus; experiment: Evaluation of in vitro bronchodilator activity in isolated guinea pig tracheal spiral preparation; format: functional; details: Trachea; method in brief: as §1
Rattus norvegicus [4] = experiment: In vivo bronchodilator activity in methacholine (intravenous) induced bronchospasm in male Harlan-Sprague-Dawley rats when administered intraduodenally; format: functional
Rattus norvegicus [5] = experiment: In vivo bronchodilator activity in methacholine (intravenous) induced bronchospasm in male Harlan-Sprague-Dawley rats when administered intraduodenally; statistically significant inhibition of < 50% at thr stated dose; format: functional
Rattus norvegicus [6] = experiment: Antiallergic activity was evaluated by inhibition of allergen-induced bronchospasm in male Harlan-Wistar rats when administered intraduodenally 15 min prior to antigen challenge; format: functional; details: intraduodenal
Rattus norvegicus [7] = experiment: Antiallergic activity was evaluated by passive cutaneous anaphylaxis test in egg albumin sensitized male Harlan-Sprague-Dawley rats when administered perorally; format: functional; details: po; method in brief: as §2
[8] = Inhibition of rat lung cGMP-Phosphodiesterase
Rattus norvegicus [9] = experiment: Antiallergic activity by passive cutaneous anaphylaxis test in rats by intraduodenal administration; format: functional
Method in brief: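 Recipient male Harlan-Sprague-Dawley or Wistar rats (100–150 g) received 0.1 mL intradermal antiserum at 1:2.5 and 1:10. Donor antiserum came from rats given egg albumin 1 mg im plus killed B. pertussis 2 × 10¹⁰ ip, bled 10–12 days later. After 48 h, drug went intraduodenally under anesthesia, then iv egg albumin 25 mg/kg with Evans blue 25 mg/kg. Read-out was spot-diameter inhibition versus controls, ≥5 rats/dose; ED50 was estimated.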

Rattus norvegicus [10] = experiment: Antiallergic activity by passive cutaneous anaphylaxis test in rats by intravenous administration; format: functional; method in brief: as §2
Rattus norvegicus [11] = experiment: Percent inhibition of PCA reaction in anesthetized rats at 47.6 mg/kg oral administration for 24 hr r; format: functional
Method in brief: (§3)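 Passive cutaneous anaphylaxis in anesthetized rats. Passive sensitization used intradermal IgE antiserum (1:2.5 and 1:10), with a 48-h latent period. Intraduodenal or oral dose is expressed as free-acid equivalent of the salt given. Rats were challenged at 15 min, 3, 6 or 24 h with iv egg albumin 25 mg/kg plus Evans blue 25 mg/kg. Inhibition was calculated from mean spot diameters versus vehicle controls, 10 animals per dose.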

Rattus norvegicus [12] = experiment: Percent inhibition of PCA reaction in anesthetized rats at 47.6 mg/kg oral administration for 3 hr; format: functional; method in brief: as §3
Rattus norvegicus [13] = experiment: Percent inhibition of PCA reaction in anesthetized rats at 47.6 mg/kg oral administration for 6 hr; format: functional; method in brief: as §3
Rattus norvegicus [14] = experiment: Percent inhibition of PCA reaction in anesthetized rats after 11.7 mg/kg intraduodenal administration for 15 min; format: functional; details: 0.25 h; method in brief: as §3
Rattus norvegicus [15] = experiment: Percent inhibition of PCA reaction in anesthetized rats at 47.6 mg/kg oral administration for 15 min; format: functional; details: 0.25 h; method in brief: as §3
Rattus norvegicus [16] = species: Rattus norvegicus; experiment: Antiallergic activity by passive cutaneous anaphylaxis test in vitro in rats; format: functional
Method in brief: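 Peritoneal mast cells were lavaged from male Harlan-Sprague-Dawley rats (200–300 g) with HBSS containing 0.1% albumin and 5 mM phosphate. Cells were sensitized with IgE antiserum plus heparin for 2 h at 37 °C, then challenged with egg albumin, drug added simultaneously. After 10 min, histamine was measured fluorimetrically; inhibition versus no-drug release, four trials per concentration.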

Rattus norvegicus [17] = experiment: Percent inhibition of PCA reaction in anesthetized rats at 11.7 mg/kg intraduodenal administration for 3 hr
Rattus norvegicus [18] = experiment: Antiallergic activity by passive cutaneous anaphylaxis test in ovalbumin sensitized male Harlan-Sprague-Dawley rats at 25 mg/kg oral dose (inactive); format: functional, organism-based; design: dose 25 mg/kg; method in brief: as §2
Rattus norvegicus [19] = species: Rattus norvegicus; experiment: Antiallergic activity in in vitro antigen-induced histamine release from isolated mast cells; format: functional, cell-based
Method in brief: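 Peritoneal lavage cells from male Harlan-Sprague-Dawley rats (200–300 g), collected in HBSS with 0.1% human albumin and 5 mM phosphate. Cells were sensitized 2 h at 37 °C in rat antiserum with heparin, then challenged with EA; drug was added together with antigen at several concentrations, 4 trials each. After 10 min, histamine was measured fluorimetrically and % inhibition calculated vs drug-free release.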

Rattus norvegicus [20] = experiment: Percent inhibition of PCA reaction at 33 mg/kg oral dose after 24 hr r; format: functional
Rattus norvegicus [21] = experiment: Antiallergic activity by passive cutaneous anaphylaxis test in ovalbumin sensitized male Harlan-Sprague-Dawley rats by oral dose; format: functional; method in brief: as §2

Molecule `Cc1nc2c(n1C)C(=O)N1CCN=C1N2Cc1ccc(Cl)cc1` has an IC50 (Cavia porcellus [1]) of 8.4 µg/mL (≈ 25.5 µM).

Molecule `O=C1c2nc[nH]c2N(Cc2ccccn2)C2=NCCN12` has an IC50 (Cavia porcellus [1]) of 128 µg/mL (≈ 477 µM) and an ED50 (Rattus norvegicus [2]) of over 25 mg/kg.

`CSc1nc2c([nH]1)N(Cc1ccc(Cl)cc1)C1=NCCN1C2=O` showed an IC50 (Cavia porcellus [3]) of 13.7 µg/mL (≈ 39.4 µM) and an ED50 (Rattus norvegicus [4]) of over 30 mg/kg.

With `CCc1nc2c([nH]1)N(Cc1ccc(Cl)cc1)C1=NCCN1C2=O` the IC50 (Cavia porcellus [1]) was 13 µg/mL (≈ 39.4 µM) and the ED50 (Rattus norvegicus [5]) was over 10 mg/kg.

Work on `O=C1c2[nH]cnc2N(Cc2cccc(Cl)c2)C2=NCCN12` yielded an IC50 (Cavia porcellus [1]) of 12.5 µg/mL (≈ 41.4 µM).

Work on `CC1CN2C(=O)c3c(ncn3C)N(Cc3ccc(Cl)cc3)C2=N1` (stereo not drawn) yielded an IC50 (Cavia porcellus [1]) of 2.3 µg/mL (≈ 6.97 µM), an ED50 (Rattus norvegicus [4]) of 1.1 mg/kg and an ED50 (Rattus norvegicus [6]) of 3.4 mg/kg. The ED50 (Rattus norvegicus [7]) was 28.9 mg/kg.

Molecule `Cn1c(=O)c2nc[nH]c2n(C)c1=O.O` [THEOPHYLLINE] has an IC50 (Cavia porcellus [3]) of 18.5 µg/mL, a Ki [8] of 1.15 mM and an ED50 (Rattus norvegicus [9]) of 11.7 mg/kg. The ED50 (Rattus norvegicus [10]) was over 7.9 mg/kg, the inhibition in vivo at 47.6 mg/kg (Rattus norvegicus [11]) was 0% and the inhibition in vivo at 47.6 mg/kg (Rattus norvegicus [12]) was 52.5%. The inhibition in vivo at 47.6 mg/kg (Rattus norvegicus [13]) was 13%, the inhibition in vivo at 11.7 mg/kg (Rattus norvegicus [14]) was 42.4% and the inhibition in vivo at 47.6 mg/kg (Rattus norvegicus [15]) was 51.9%. It also gave an IC50 (Rattus norvegicus [16]) of 2.5 mM and an inhibition in vivo at 11.7 mg/kg (Rattus norvegicus [17]) of 25.1%.

Work on `Cc1nc2c([nH]1)N(Cc1ccc(Cl)cc1)C1=NC(C)(C)CN1C2=O` yielded an IC50 (Cavia porcellus [1]) of 1.7 µg/mL (≈ 4.94 µM), an ED50 (Rattus norvegicus [4]) of 7.3 mg/kg and an ED50 (Rattus norvegicus [6]) of 1.08 mg/kg. It also gave an ED50 (Rattus norvegicus [7]) of 44.4 mg/kg.

In the case of `CCCCCCCCN1C2=NCCN2C(=O)c2[nH]cnc21`, the IC50 (Cavia porcellus [3]) is reported as 24.5 µg/mL (≈ 84.7 µM).

In the case of `O=C1c2nc[nH]c2N(Cc2ccccc2)C2=NCCN12`, the IC50 (Cavia porcellus [1]) is reported as 22.5 µg/mL (≈ 84.2 µM) and the ED50 (Rattus norvegicus [18]) is reported as “inactive”.

For `O=C1c2nc[nH]c2N(CC2CCCCC2)C2=NCCN12`, the IC50 (Cavia porcellus [3]) was 10 µg/mL (≈ 36.6 µM) and the ED50 (Rattus norvegicus [18]) was “inactive”.

`Cc1nc2c(n1C)C(=O)N1CC(C)N=C1N2Cc1ccc(Cl)cc1` (stereo not drawn) showed an IC50 (Cavia porcellus [1]) of 7.9 µg/mL (≈ 23 µM), an ED50 (Rattus norvegicus [4]) of 7.5 mg/kg and an ED50 (Rattus norvegicus [6]) of 14.2 mg/kg. It also gave an ED50 (Rattus norvegicus [7]) of 38.7 mg/kg.

`O=C1c2[nH]cnc2N(Cc2ccc(F)cc2)C2=NCCN12` showed an IC50 (Cavia porcellus [1]) of 17.5 µg/mL (≈ 61.3 µM).

`O=C([O-])c1cc(=O)c2c(OCC(O)COc3cccc4oc(C(=O)[O-])cc(=O)c34)cccc2o1.[Na+].[Na+]` [CROMOLYN SODIUM] showed an ED50 (Rattus norvegicus [10]) of 0.29 mg/kg and an IC50 (Rattus norvegicus [19]) of 8 µM.

`O=C1c2[nH]c(Br)nc2N(Cc2ccc(Cl)cc2)C2=NCCN12` gave an IC50 (Cavia porcellus [3]) of 54 µg/mL (≈ 142 µM).

`O=C1N2CCN=C2c2[nH]cnc2N1Cc1ccc(Cl)cc1` showed an ED50 (Rattus norvegicus [5]) of over 50 mg/kg.

`O=C1c2[nH]cnc2N(Cc2ccc(Cl)cc2)C2=NCCN12` gave an IC50 (Cavia porcellus [1]) of 14 µg/mL (≈ 46.4 µM), an ED50 (Rattus norvegicus [9]) of 8.4 mg/kg and an ED50 (Rattus norvegicus [10]) of 2.4 mg/kg. The ED50 (Rattus norvegicus [6]) was 0.9 mg/kg, the IC50 (Rattus norvegicus [16]) was 0.49 mM and the inhibition in vivo at 33 mg/kg (Rattus norvegicus [20]) was 11.5%.

Molecule `CC1CN2C(=O)c3[nH]cnc3N(Cc3ccc(Cl)cc3)C2=N1` (stereo not drawn) has an IC50 (Cavia porcellus [1]) of 3.7 µg/mL (≈ 11.7 µM), an ED50 (Rattus norvegicus [4]) of 2.1 mg/kg and an ED50 (Rattus norvegicus [6]) of 1.5 mg/kg. For the same molecule, the ED50 (Rattus norvegicus [7]) was 10.6 mg/kg.

In the case of `N=C1c2[nH]cnc2N(Cc2ccc(Cl)cc2)C2=NCCN12`, the IC50 (Cavia porcellus [1]) is reported as 19.8 µg/mL (≈ 65.8 µM) and the ED50 (Rattus norvegicus [5]) is reported as over 30 mg/kg.

With `CC(C)CN1C2=NCCN2C(=O)c2[nH]c(C(C)C)nc21` the IC50 (Cavia porcellus [1]) was 11.5 µg/mL (≈ 41.8 µM), the ED50 (Rattus norvegicus [4]) was 9.5 mg/kg and the ED50 (Rattus norvegicus [7]) was 15.3 mg/kg.

For `CC(C)CN1C2=NCCN2C(=O)c2[nH]cnc21`, the IC50 (Cavia porcellus [1]) was 6.3 µg/mL (≈ 27 µM) and the ED50 (Rattus norvegicus [21]) was over 25 mg/kg.
